From paper PMC3328361 (The Journal of Experimental Medicine, 2012)

Tests used:
[1] = Time-dependent degradation of ONOO^− monitored by UV-visible spectroscopy; type: biochemical; settings: Cu^II(atsm) at 10 µM; ONOO^− in high pH solution (alone 53 ± 3 min)
α-synuclein [2] = molecular target: T1, α-synuclein (Homo sapiens, UniProt P37840); assay: 2D [1H,15N] HSQC NMR titration of 15N-labeled α-synuclein; type: binding; settings: increasing concentrations titrated in
α-synuclein [3] = molecular target: T1, α-synuclein; assay: α-Synuclein amyloid fibril formation; type: biochemical; settings: unpublished data
[4] = system: differentiated SH-SY5Y cells; assay: MTS cell viability, SIN-1–induced toxicity; type: cell-based, human; settings: added to cell culture 5 min after SIN-1; unpublished data
[5] = system: differentiated SH-SY5Y cells; assay: 3-NT levels in cell media by ELISA after SIN-1; type: cell-based, human; settings: 40 µM pretreatment before SIN-1
Procedure, shortened: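 Human SH-SY5Y cells were differentiated with 10 µM retinoic acid in 1.5% FCS medium for 3 d, then given fresh medium for another 3 d. Cells were preincubated with test compound (10, 20, 40 µM) for 5 min, then exposed to 3 mM SIN-1 for 90 min. Media were coated in pH 9.6 carbonate buffer for ELISA at 22°C: rabbit […] 1:2000, HRP secondary, TMB, A450.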

[6] = Rat pharmacokinetic study; type: in vivo, Sprague Dawley rats
Procedure, shortened: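 Fasted male Sprague Dawley rats (6–8 wk, ~280 g) received 20 mg/kg by oral gavage as a 6 mg/ml suspension (n = 3). Another group (n = 3) got 5 mg/kg by i.v. jugular-cannula infusion at 0.05 ml/min, as a 3 mg/ml solution in 20% DMSO/80% propylene glycol. Serial blood was taken to 24 h; plasma was acetonitrile-precipitated and analysed by LC-MS.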

[7] = Mouse pharmacokinetic and brain uptake study; type: in vivo, C57BL/6 mice
Procedure, shortened: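 Male C57BL/6 mice, 11 wk old, got a single 30 mg/kg oral gavage dose (7.5 mg/ml suspension in standard suspension vehicle). Plasma and brain were sampled at time points up to 24 h, n = 3 per point, under pentobarbitone anaesthesia. Samples were acetonitrile-precipitated and quantified against matrix-matched standards. Quantitation limits: 5 ng/ml plasma, 10 ng/g brain. Brain/plasma ratio taken from AUC0-6h.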

[8] = system: MPTP-lesioned C57BL/6 mice; assay: Stereological SNpc neuron counts, MPTP-lesioned wild-type mice; type: in vivo; settings: for increase in number of SNpc neurons vs vehicle-treated MPTP-lesioned mice: started 1 d after lesion, 20 d
[9] = system: 6-OHDA-lesioned C57BL/6 mice; assay: Stereological SNpc neuron counts, 6-OHDA-lesioned mice; type: in vivo; settings: 30 mg/kg, started 3 d after 6-OHDA lesion, 20 d
Procedure, shortened: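 6-OHDA lesion in the right substantia nigra of 2-mo-old C57BL/6 mice; dosing started 3 d post-lesion. Mice were perfused with cold PBS. The right hemisphere was fixed overnight in 4% paraformaldehyde in 0.1 M phosphate buffer at 4°C. Nissl-stained SNpc neurons were counted stereologically with an unbiased 45 µm × 35 µm counting frame.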

[10] = system: hA53T α-synuclein tg mice; assay: Stereological nigral cell counts, hA53T α-synuclein tg mice; type: in vivo; settings: 30 mg/kg, 20 d
Procedure, shortened: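 hA53T α-synuclein tg mice and C57BL/6 x C3H background controls, 7 mo old, equal sexes, received 30 mg/kg test compound or suspension vehicle by oral gavage for 20 d. The right hemisphere of PBS-perfused brains was fixed overnight in 4% paraformaldehyde at 4°C. Nissl-stained nigral neurons were counted stereologically using a 45 µm × 35 µm unbiased counting frame.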

[11] = system: hA53T tg mice lesioned with MPTP; assay: Stereological SNpc neuron counts, MPTP-lesioned hA53T tg mice; type: in vivo; settings: 30 mg/kg
Procedure, shortened: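 MPTP was given i.p. as four 10 mg/kg doses at 2-h intervals. Groups: 4-mo-old female C57BL/6 mice and 7-mo-old hA53T α-synuclein tg mice, equal sexes. From 1 d post-lesion, mice got 15 or 30 mg/kg test compound or suspension vehicle by oral gavage for […]; saline sham-lesioned controls got vehicle. Perfused brains, right hemisphere fixed in 4% paraformaldehyde; Nissl-stained SNpc counted stereologically (45 × 35 µm frame).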

[12] = system: MPTP-lesioned C57BL/6 mice; assay: Pole test, MPTP-lesioned wild-type mice; type: in vivo
Procedure, shortened: (§1)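 Oral gavage of 15 or 30 mg/kg test compound or suspension vehicle began 1 d post-lesion. Saline sham-lesioned controls received vehicle. Pole test (Tturn, Ttotal) was run after 19 d of treatment.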

[13] = system: hA53T α-synuclein tg mice; assay: Pole test, hA53T α-synuclein tg mice; type: in vivo; settings: 30 mg/kg
[14] = system: hA53T tg mice lesioned with MPTP; assay: Pole test, MPTP-lesioned hA53T tg mice; type: in vivo
Procedure, shortened: as §1

[15] = system: 6-OHDA-lesioned C57BL/6 mice; assay: Amphetamine-induced rotation, 6-OHDA model; type: in vivo; settings: 30 mg/kg, 6-OHDA-lesioned mice
Procedure, shortened: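 Partial 6-OHDA lesion: 2 µl injected into the right substantia nigra of 2-mo-old C57BL/6 mice, 3.0 mm AP, 1.1 mm lateral, 4.7 mm DV from bregma. Amphetamine-induced rotation was tested 3 d post-lesion, before dosing, to confirm lesion size. Mice were randomised to test compound or vehicle for 18 d, then rotation was retested.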

TH = TH levels in SNpc of MPTP-lesioned mice; type: in vivo
Procedure, shortened: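 MPTP lesion: four i.p. doses of 10 mg/kg at 2-h intervals; 15 or 30 mg/kg oral gavage from the next day. For TH immunostaining, 30 µm coronal SNpc sections were post-fixed in 4% PFA and boiled in citrate buffer (pH 6.0). They were blocked with normal goat serum and incubated overnight at room temperature with rabbit anti-TH 1:3000, then HRP secondary for 2 h and DAB. Western blots were normalised to GAPDH or β-actin.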

MPTP-lesioned mice = assay: Dopamine measurement of mouse striatum; type: in vivo; settings: 30 mg/kg
Procedure, shortened: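 MPTP lesion: four i.p. doses of 10 mg/kg at 2-h intervals. Starting the next day, mice received 30 mg/kg test compound or suspension vehicle by oral gavage. Right striatum was homogenised by pulse sonication in 0.4 M perchloric acid with 0.15% sodium metabisulfite and 0.05% EDTA disodium salt for dopamine measurement.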

VMAT2 [16] = assay: VMAT2 levels in MPTP-lesioned mice; type: in vivo; settings: for increase in VMAT2 levels: 3–4-mo-old MPTP-lesioned mice
Procedure, shortened: (§2)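 MPTP lesion: four i.p. doses of 10 mg/kg at 2-h intervals. Test compound (15 or 30 mg/kg) or vehicle was given by oral gavage from the next day for 21 d. Brain homogenate (~20 µg) was reduced, heated to 90°C for 5 min, run on 10% SDS-PAGE and blotted to nitrocellulose. Densitometry was normalised to GAPDH or β-actin and expressed as percentage of vehicle.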

VMAT2 [17] = assay: VMAT2 microPET imaging with 18F-AV133, MPTP-lesioned 18-mo-old mice; type: in vivo; settings: 18 mo MPTP-lesioned mice, 30 mg/kg
Procedure, shortened: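 Female B6C3H x HeJ mice, 18 mo old, had baseline VMAT2 microPET: 500 µCi 18F-AV-133 by tail vein, imaged for 30 min. They were then lesioned with 4 × 10 mg/kg MPTP. Treatment at 30 mg/kg or vehicle began the following day and ran 21 d, after which microPET imaging was repeated.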

α-synuclein [18] = assay: α-Synuclein levels in SNpc, MPTP-lesioned wild-type mice; type: in vivo
Procedure, shortened: as §2

α-synuclein [19] = assay: α-Synuclein levels in SNpc, MPTP-lesioned hA53T α-synuclein tg mice; type: in vivo
Procedure, shortened: as §2

α-synuclein [20] = assay: α-Synuclein levels, hA53T α-synuclein tg mice not MPTP-lesioned; type: in vivo; settings: unpublished data
SNCA = SNCA gene expression by qPCR, MPTP-lesioned WT mice; type: in vivo
[21] = system: hA53T α-synuclein tg mice; assay: Novel object recognition; type: in vivo; settings: 30 mg/kg for 20 d
Procedure, shortened: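 hA53T α-synuclein tg mice, 7 mo old, equal sexes, received 30 mg/kg test compound or vehicle by oral gavage for 20 d. Novel object test with Lego blocks: 10-min training with two objects, 1-h delay, then one familiar object replaced by a novel 1.5 × 1.5 × 2.0 cm object. Index = time with novel object / time with familiar object.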

[22] = system: hA53T α-synuclein tg mice; assay: Y-maze test, hA53T tg mice; type: in vivo; settings: 30 mg/kg, vehicle-treated 30%
synaptophysin = assay: Synaptophysin levels in striatum of hA53T tg mice; type: in vivo; settings: 30 mg/kg
Procedure, shortened: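 hA53T tg mice, 7 mo old, were given 30 mg/kg or vehicle by oral gavage for 20 d. Striatal homogenate (~20 µg) was reduced with β-mercaptoethanol, heated to 90°C for 5 min, run on 10% SDS-PAGE and blotted to nitrocellulose. Synaptophysin densitometry was normalised to GAPDH or β-actin and expressed as percentage of vehicle.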

[23] = Overt toxicity observation in animal studies; type: in vivo; settings: studies of this paper and a longer term 12-mo trial in wild-type animals
[24] = system: low copy mice overexpressing human G93A SOD1; settings: ref Soon et al., 2011, cited from earlier work
[25] = single oral 20 mg/kg, male Sprague Dawley rats
[26] = single oral 30 mg/kg, C57BL/6 mice

Structure (SMILES): CN=C([S-])N/N=C(C)/C(C)=N/NC([S-])=NC.[Cu+2] [Cu^II(atsm), copper(II)diacetylbis(N(4)-methylthiosemicarbazonato)]
- ONOO^− half-life [1]: ~0.193 ± 0.0083 h
- direct interaction between α-synuclein and compound (HSQC spectra) (α-synuclein [2]): no direct interaction
- inhibition of formation of α-synuclein fibrils (α-synuclein [3]): did not inhibit the formation of α-synuclein fibrils
- protective effect in posttreatment paradigm [4]: no protective effect was observed
- reduction in nitrotyrosine (3-NT) levels [5]: 51%
- apparent oral bioavailability ([6]; oral 20 mg/kg vs intravenous 5 mg/kg, rats): 53 ± 5%
- Tmax [6, 25]: 10 h
- elimination half-life [6, 25]: 3.1 ± 0.4 h
- Cmax ([6]; single oral 20 mg/kg, male Sprague Dawley rats, plasma): 0.4881 ± 0.067 µg/mL
- maximum concentration of the compound in the brain ([7]; based on Cmax levels, oral 30 mg/kg mice): ~0.6 µM
- brain Cmax [7, 26]: 0.198 ± 0.061 µg/mL
- brain Tmax [7, 26]: 2 h
- brain/plasma ratio (AUC0-6h) [7, 26]: 0.32
- plasma Cmax [7, 26]: 0.591 ± 0.203 µg/mL
- plasma Tmax [7, 26]: 1 h
- apparent elimination half-life ([7]; single oral 30 mg/kg, C57BL/6 mice, plasma): ~3.3 h
- increase in number of SNpc neurons vs vehicle-treated MPTP-lesioned mice ([8]; 15 mg/kg oral gavage): 43%
- increase in number of SNpc neurons vs vehicle-treated MPTP-lesioned mice ([8]; 30 mg/kg oral gavage): 61%
- effect on cell numbers of nonlesioned wild-type mice ([8]; nonlesioned wild-type mice): no effect
- increase in number of SNpc dopaminergic neurons [9]: 26%
- increase in total nigral cells [10]: 14%
- increase of SNpc neurons [11]: 15%
- decrease of Tturn and Ttotal times ([12]; 15 mg/kg): did not reach statistical significance
- faster Ttotal (pole test) vs MPTP-lesioned vehicle ([12]; 30 mg/kg): 2.2 s
- faster Tturn (pole test) vs MPTP-lesioned vehicle ([12]; 30 mg/kg): 1.5 s
- effect on motor performance of nonlesioned wild-type mice ([12]; nonlesioned wild-type mice): no effect
- improvement in Ttotal times [13]: not statistically significant
- Tturn (pole test) ([13]; vehicle 3.9 ± 0.5 s): 1.1 ± 0.3 s
- improvement in Ttotal [14]: 37%
- improvement in Tturn [14]: 49%
- Tturn (pole test) ([14]; vehicle 2.4 ± 0.4 s): 1.2 ± 0.1 s
- Ttotal (pole test) ([14]; vehicle 6.1 ± 0.8 s): 3.9 ± 0.2 s
- reduction in amphetamine-induced rotational behavior vs controls [15]: 45%
- TH mRNA transcript levels (qPCR, SNpc) (TH): rescued
- increase in TH levels (Western blot) (TH; 15 mg/kg): 42%
- increase in TH levels (Western blot) (TH; 30 mg/kg): 45%
- immunostaining of TH in SNpc (TH; either 15 or 30 mg/kg): increased immunostaining
- increase in dopamine levels vs untreated MPTP-lesioned animals (MPTP-lesioned mice): 122%
- increase in VMAT2 levels (VMAT2 [16]; 15 mg/kg): 13%
- increase in VMAT2 levels (VMAT2 [16]; 30 mg/kg): 12%
- VMAT2 transcripts (qPCR, SNpc) (VMAT2 [16]; MPTP-lesioned animals): levels were restored to those similar to the wild-type animals
- increase in VMAT2 protein levels in striatum (Western blot) (VMAT2 [16]; older (18 mo) MPTP-lesioned mice): 60%
- increase in 18F-AV133 ligand binding vs vehicle control lesioned mice (VMAT2 [17]): 142%
- α-synuclein dimers, % of control-treated (α-synuclein [18]): 76%
- α-synuclein monomer levels (α-synuclein [18]): no changes
- reduction in α-synuclein monomer levels (α-synuclein [19]; MPTP-lesioned hA53T tg mice): 12%
- α-synuclein dimers, % of control-treated (α-synuclein [19]; MPTP-lesioned hA53T α-synuclein tg mice): 83%
- α-synuclein levels vs vehicle treatment (α-synuclein [20]): did not lead to any significant differences
- SNCA gene regulation (qPCR) (SNCA): recovered to levels of unlesioned WT mice
- increase in interactions with the novel object vs vehicle-treated mice [21]: 73%
- mean novel arm entries (Y-maze) [22]: 42%
- increase in synaptophysin levels vs vehicle-treated tg mice (synaptophysin): 31%
- overt toxicity [23]: No overt toxicity
- motor phenotype in ALS tg mouse model ([24]; pre- and postsymptomatic treatment regimes): successful in rescuing the motor phenotype
- survival in ALS tg mouse model [24]: increased survival rates
